Data from ChEMBL document CHEMBL2331355, “Synthesis, structure activity relationship and mode of action of 3-substitutedphenyl-1-(2,2,8,8-tetramethyl-3,4,9,10-tetrahydro-2H,8H-pyrano[2,3-f]chromen-6-yl)-propenones as novel anticancer agents in human leukaemia HL-60 cells” (Eur J Med Chem, 2013).
The source made the active and inactive calls. The rule behind the calls is not given here.

Columns and labels:
HL-60 [1] = experiment: Cell cycle arrest in human HL60 cells assessed as G2/M phase cells at 20 uM after 24 hrs by PI staining-based flow cytometric analysis (reference value: 3%); format: functional
HL-60 [2] = experiment: Cytotoxicity against human HL60 cells after 24 hrs by MTT assay; format: functional, cell-based; settings: HL-60, 24 h
Procedure, shortened: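 HL-60 cells exposed 24 h to a range of concentrations, then MTT reduction measured. Untreated control OD taken as 100% viability; IC50 derived from the curve. Mean ± SD, n = 8 wells, three independent experiments.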

ASPC1 [3] = experiment: Growth inhibition of human AsPC1 cells at 50 uM after 48 hrs by MTT assay; format: functional; settings: ASPC1, 48 h, read-out: GI
Procedure, shortened: (§1)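 Single-concentration MTT screen at 50 µM over 48 h in 96-well plates. Compounds giving >50% inhibition were rescreened at 30 µM. OD read at 570 nm, reference 620 nm. Result expressed as % growth inhibition versus untreated control. Mitomycin C, adriamycin or 5-fluorouracil used as positive controls. Mean ± SD of three independent experiments.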

HL-60 [4] = experiment: Cell cycle arrest in human HL60 cells assessed as S phase cells at 5 uM after 24 hrs by PI staining-based flow cytometric analysis (reference value: 49%); format: functional
HL-60 [5] = experiment: Induction of mitochondrial membrane potential loss in human HL60 cells at 20 uM after 24 hrs by rhodamine-123 staining method (reference value: 7%); format: functional
Procedure, shortened: (§2)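 HL-60 cells (1 × 10⁶/2 ml/well) treated 24 h at 15 or 20 µM, then incubated with rhodamine-123 (200 nM) for 40 min. Loss of dye uptake measured by flow cytometry. Camptothecin (4 µM, 6 h) as positive control. Representative of three experiments.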

PC-3 [6] = experiment: Growth inhibition of human PC3 cells at 50 uM after 48 hrs by MTT assay; format: functional; settings: PC-3, 48 h, read-out: GI; procedure, shortened: as §1
HL-60 [7] = experiment: Cell cycle arrest in human HL60 cells assessed as G2/M phase cells at 15 uM after 24 hrs by PI staining-based flow cytometric analysis (reference value: 3%); format: functional
MIA PaCa-2 [8] = experiment: Growth inhibition of human MIAPaCa2 cells at 50 uM after 48 hrs by MTT assay; format: functional; settings: MIA PaCa-2, 48 h, read-out: GI; procedure, shortened: as §1
HL-60 [9] = experiment: Induction of apoptosis in human HL60 cells assessed as accumulation of sub-G0/G1 phase cells after 24 hrs by PI-staining based flow cytometric analysis; format: functional, cell-based
HL-60 [10] = experiment: Induction of apoptosis in human HL60 cells at 20 uM after 24 hrs by PI-staining based flow cytometric analysis (reference value: 0.7 %); format: functional
ASPC1 [11] = experiment: Growth inhibition of human AsPC1 cells at 30 uM after 48 hrs by MTT assay; format: functional, cell-based; procedure, shortened: as §1
HL-60 [12] = experiment: Cell cycle arrest in human HL60 cells assessed as S phase cells at 20 uM after 24 hrs by PI staining-based flow cytometric analysis (reference value: 49%); format: functional
HL-60 [13] = experiment: Induction of mitochondrial membrane potential loss in human HL60 cells at 15 uM after 24 hrs by rhodamine-123 staining method (reference value: 7%); format: functional; procedure, shortened: as §2
HL-60 [14] = experiment: Cell cycle arrest in human HL60 cells assessed as accumulation of G0/G1 phase cells at 20 uM after 24 hrs by PI staining-based flow cytometric analysis (reference value: 48%); format: functional
PC-3 [15] = experiment: Growth inhibition of human PC3 cells at 30 uM after 48 hrs by MTT assay; format: functional, cell-based; procedure, shortened: as §1
HL-60 [16] = experiment: Cell cycle arrest in human HL60 cells assessed as decrease in S phase cells after 24 hrs by PI staining-based flow cytometric analysis; format: functional
HL-60 [17] = experiment: Cell cycle arrest in human HL60 cells assessed as accumulation of G0/G1 phase cells at 15 uM after 24 hrs by PI staining-based flow cytometric analysis (reference value: 48%); format: functional
HL-60 [18] = experiment: Induction of apoptosis in human HL60 cells assessed as apoptotic bodies at 20 uM after 24 hrs by Hoechst 33258 staining; format: functional, cell-based
Procedure, shortened: (§3)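 HL-60 cells (1 × 10⁶/2 ml) treated 24 h at 15 and 20 µM, pelleted at 300 g and washed. Stained with Hoechst 33258, then examined under an inverted fluorescence microscope (10×, UV excitation) for nuclear condensation, blebbing and apoptotic bodies.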

HL-60 [19] = experiment: Cell cycle arrest in human HL60 cells assessed as accumulation of G0/G1 phase cells at 10 uM after 24 hrs by PI staining-based flow cytometric analysis (reference value: 48%); format: functional
MDA-MB-435 [20] = experiment: Growth inhibition of human MDA-MB-435 cells at 50 uM after 48 hrs by MTT assay; format: functional; settings: MDA-MB-435, 48 h, read-out: GI; procedure, shortened: as §1
HL-60 [21] = experiment: Cell cycle arrest in human HL60 cells assessed as accumulation of G0/G1 phase cells after 24 hrs by PI staining-based flow cytometric analysis; format: functional
HL-60 [22] = experiment: Growth inhibition of human HL60 cells at 30 uM after 48 hrs by MTT assay; format: functional, cell-based; procedure, shortened: as §1
HL-60 [23] = experiment: Cell cycle arrest in human HL60 cells assessed as S phase cells at 15 uM after 24 hrs by PI staining-based flow cytometric analysis (reference value: 49%); format: functional
HL-60 [24] = experiment: Induction of apoptosis in human HL60 cells at 15 uM after 24 hrs by PI-staining based flow cytometric analysis (reference value: 0.7 %); format: functional
HL-60 [25] = experiment: Cell cycle arrest in human HL60 cells assessed as G2/M phase cells at 5 uM after 24 hrs by PI staining-based flow cytometric analysis (reference value: 3%); format: functional
Caco-2 [26] = experiment: Growth inhibition of human Caco2 cells at 30 uM after 48 hrs by MTT assay; format: functional, cell-based; procedure, shortened: as §1
HL-60 [27] = experiment: Cell cycle arrest in human HL60 cells assessed as decrease in G2/M phase cells after 24 hrs by PI staining-based flow cytometric analysis; format: functional
HL-60 [28] = experiment: Growth inhibition of human HL60 cells at 50 uM after 48 hrs by MTT assay; format: functional; settings: HL-60, 48 h, read-out: GI; procedure, shortened: as §1
MCF7 [29] = experiment: Growth inhibition of human MCF7 cells at 50 uM after 48 hrs by MTT assay; format: functional; settings: MCF7, 48 h, read-out: GI; procedure, shortened: as §1
HL-60 [30] = experiment: Induction of apoptosis in human HL60 cells assessed as DNA fragmentation at 20 uM after 24 hrs by SDS-PAGE analysis; format: functional, cell-based; settings: in the assay text read “agarose gel electrophoresis” for “SDS-PAGE analysis”
Procedure, shortened: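 HL-60 cells (2 × 10⁶/3 ml/well) treated at 20 µM for 24 h. Lysed, then digested with RNase (400 µg/ml, 37 °C, 90 min) and proteinase K (200 µg/ml, 50 °C, 1 h). DNA extracted with phenol/chloroform/isoamyl alcohol and alcohol-precipitated. Run on 1.8% agarose gel at 70 V for 1 h, stained with ethidium bromide, and scored for laddering.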

MCF7 [31] = experiment: Growth inhibition of human MCF7 cells at 30 uM after 48 hrs by MTT assay; format: functional, cell-based; procedure, shortened: as §1
HL-60 [32] = experiment: Induction of apoptosis in human HL60 cells at 10 uM after 24 hrs by PI-staining based flow cytometric analysis (reference value: 0.7 %); format: functional
Caco-2 [33] = experiment: Growth inhibition of human Caco2 cells at 50 uM after 48 hrs by MTT assay; format: functional; settings: Caco-2, 48 h, read-out: GI; procedure, shortened: as §1
HL-60 [34] = experiment: Cell cycle arrest in human HL60 cells assessed as accumulation of G0/G1 phase cells at 5 uM after 24 hrs by PI staining-based flow cytometric analysis (reference value: 48%); format: functional
PC-3 [35] = experiment: Cytotoxicity against human PC3 cells after 48 hrs by MTT assay; format: functional, cell-based; settings: PC-3, 48 h
Procedure, shortened: (§4)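 MTT assay in 96-well plates, 48 h exposure across 1–100 µM. OD read at 570 nm against a 620 nm reference. Untreated control OD taken as 100% viability. IC50 derived from the concentration–response curves. Mean ± SD, n = 8 wells, from three independent experiments.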

MDA-MB-435 [36] = experiment: Growth inhibition of human MDA-MB-435 cells at 30 uM after 48 hrs by MTT assay; format: functional, cell-based; procedure, shortened: as §1
HL-60 [37] = experiment: Cell cycle arrest in human HL60 cells assessed as S phase cells at 10 uM after 24 hrs by PI staining-based flow cytometric analysis (reference value: 49%); format: functional
HL-60 [38] = experiment: Cell cycle arrest in human HL60 cells assessed as G2/M phase cells at 10 uM after 24 hrs by PI staining-based flow cytometric analysis (reference value: 3%); format: functional
HL-60 [39] = experiment: Induction of apoptosis in human HL60 cells at 5 uM after 24 hrs by PI-staining based flow cytometric analysis (reference value: 0.7 %); format: functional
MIA PaCa-2 [40] = experiment: Cytotoxicity against human MIAPaCa2 cells after 48 hrs by MTT assay; format: functional, cell-based; settings: MIA PaCa-2, 48 h; procedure, shortened: as §4
HL-60 [41] = experiment: Induction of apoptosis in human HL60 cells assessed as nuclear condensation after 24 hrs by Hoechst 33258 staining; format: functional, cell-based; procedure, shortened: as §3
Caco-2 [42] = experiment: Cytotoxicity against human Caco2 cells after 48 hrs by MTT assay; format: functional, cell-based; settings: Caco-2, 48 h; procedure, shortened: as §4
MIA PaCa-2 [43] = experiment: Growth inhibition of human MIAPaCa2 cells at 30 uM after 48 hrs by MTT assay; format: functional, cell-based; procedure, shortened: as §1
HL-60 [44] = experiment: Induction of apoptosis in human HL60 cells assessed as nuclear blebbing after 24 hrs by Hoechst 33258 staining; format: functional, cell-based; procedure, shortened: as §3

CC1(C)CCc2cc(C(=O)/C=C/c3ccc(C#N)cc3)c3c(c2O1)CCC(C)(C)O3
Activity (HL-60 [1]): 3%
IC50 (HL-60 [2]): 16 µM
inhibition of growth at 50 µM (ASPC1 [3]): 48%
Activity (HL-60 [4]): 46%
Activity (HL-60 [5]): 61%
inhibition of growth at 50 µM (PC-3 [6]): 76%
Activity (HL-60 [7]): 4%
inhibition of growth at 50 µM (MIA PaCa-2 [8]): 76%
Activity (HL-60 [9]): Dose-dependent effect
Activity (HL-60 [10]): 71%
growth inhibition (GI) (ASPC1 [11]): Active
Activity (HL-60 [12]): 9%
Activity (HL-60 [13]): 49%
Activity (HL-60 [14]): 88%
growth inhibition (GI) (PC-3 [15]): Active
Activity (HL-60 [16]): Dose-dependent effect
Activity (HL-60 [17]): 73%
Activity (HL-60 [18]): Active
Activity (HL-60 [19]): 56%
inhibition of growth at 50 µM (MDA-MB-435 [20]): 88%
Activity (HL-60 [21]): Dose-dependent effect
growth inhibition (GI) (HL-60 [22]): Active
Activity (HL-60 [23]): 23%
Activity (HL-60 [24]): 31%
Activity (HL-60 [25]): 6%
growth inhibition (GI) (Caco-2 [26]): Active
Activity (HL-60 [27]): Dose-dependent effect
inhibition of growth at 50 µM (HL-60 [28]): 93%
inhibition of growth at 50 µM (MCF7 [29]): 78%
Activity (HL-60 [30]): Active
growth inhibition (GI) (MCF7 [31]): Active
Activity (HL-60 [32]): 11%
inhibition of growth at 50 µM (Caco-2 [33]): 93%
Activity (HL-60 [34]): 48%
IC50 (PC-3 [35]): 7 µM
growth inhibition (GI) (MDA-MB-435 [36]): Active
Activity (HL-60 [37]): 39%
Activity (HL-60 [38]): 5%
Activity (HL-60 [39]): 1%
IC50 (MIA PaCa-2 [40]): 12 µM
Activity (HL-60 [41]): Dose-dependent effect
IC50 (Caco-2 [42]): 12 µM
growth inhibition (GI) (MIA PaCa-2 [43]): Active
Activity (HL-60 [44]): Dose-dependent effect

CC1(C)CCc2cc(C(=O)/C=C/c3ccc(Br)cc3)c3c(c2O1)CCC(C)(C)O3
inhibition of growth at 50 µM (ASPC1 [3]): 27%
inhibition of growth at 50 µM (PC-3 [6]): 33%
inhibition of growth at 50 µM (MIA PaCa-2 [8]): 45%
inhibition of growth at 50 µM (MDA-MB-435 [20]): 52%
inhibition of growth at 50 µM (HL-60 [28]): 25%
inhibition of growth at 50 µM (MCF7 [29]): 16%
inhibition of growth at 50 µM (Caco-2 [33]): 28%

Cc1ccc(/C=C/C(=O)c2cc3c(c4c2OC(C)(C)CC4)OC(C)(C)CC3)cc1
inhibition of growth at 50 µM (ASPC1 [3]): 2%
inhibition of growth at 50 µM (PC-3 [6]): 48%
inhibition of growth at 50 µM (MIA PaCa-2 [8]): 41%
inhibition of growth at 50 µM (MDA-MB-435 [20]): 38%
inhibition of growth at 50 µM (HL-60 [28]): 18%
inhibition of growth at 50 µM (MCF7 [29]): 15%
inhibition of growth at 50 µM (Caco-2 [33]): 11%
